Myeloid diff MLP = induction of myeloid progenitor differentiation, primary screen, cell-based, flow cytometry, MLPCN library. hit rate 1% among 360,000. ER-HoxA9 myeloid progenitors, lysozyme-GFP differentiation. AID 624256, 2012. calls only at 10 µM;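 active = normalized GFP-positive differentiation at or above the plate's own cutoff, the solvent-only control mean plus 3 SD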;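 also: cells exposed to compound for four days before flow analysis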
GRK2 aptamer HTS = compounds blocking aptamer binding on GRK2 – biochemical, human GRK2, bead flow cytometry, HTS, primary screen | FAM-aptamer displacement from GRK2 | inhibition of aptamer binding, % at 10 µM | hit rate 0.59% among 330,000;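 active = inhibition of aptamer binding above 40%, roughly 3 SD of noise, on plates passing a quality check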;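 also: median bead fluorescence of bound FAM aptamer so fluorescent compounds give negative values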
SKN-1 block = suppressors of acrylamide-induced Pgst-4::GFP reporter in worms, primary screen, SKN-1 inhibitor project, whole organism, uHTS, GFP/RFP fluorescence ratio, strain VP596 | C. elegans VP596 Pgst-4::GFP/RFP ratio, 24 h | inhibition, % at 21.8 µM | hit rate 0.49% among 360,000;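 active = interference check ratio from 0.5 to 1.5 plus GFP to RFP signal ratio inhibition reaching or exceeding a fixed threshold, cut at about 30% in these data, passing the limit was not always enough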
Rce1 inhib = yeast Rce1p protease inhibitors, primary screen, biochemical, fluorescence, cell-free homogeneous. calls only. CAAX prenyl protease 2 (Saccharomyces cerevisiae (strain ATCC 204508 / S288c)), Q03530. AID 2563, 2010. hit rate 0.27% among 290,000. yeast membranes, quenched prenylated peptide cleavage fluorescence;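 active = fall in fluorescence gain of 50% or more versus controls, with final raw signal at or below 3038400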;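 also: plate controls were neutral control wells for no effect and wells lacking membranes for full effect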
T cell HTS = modulators of CD8 T cell-vesicle binding, primary screen, mouse 2C CD8+ T cells, flow cytometry | response (vesicle binding), % at 7 µM | hit rate 0.068% among 330,000 | AID 2052, 2009 | 2C CD8+ T cell-vesicle binding; active compounds read low;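 active = response, share of CD8 T cells binding vesicles, and their 90th percentile fluorescence all below set limits, cut at about 80% in these data, passing the limit was not always enough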;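 also: values below 100% mean blocked vesicle binding to the CD8+ T cells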
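Test system: purified 2C TCR transgenic mouse naive CD8+ T cells. Probe or stimulus: QL9-peptide-loaded Drosophila micro-vesicles bearing Ld, ICAM-1 and B7-1. Incubation: binding step 1.5 h, 37 °C, antibody labelling 20 min, ice. Measured by: flow cytometry of vesicle-bound cells.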
Rin1-Abl PPI inh = inhibitors of Rin1-Abl protein binding, primary screen, biochemical, TR-FRET | Tyrosine-protein kinase ABL1 (Homo sapiens) + Ras and Rab interactor 1 (Homo sapiens), … | inhibition, % at 7.35 µM | hit rate 0.4% among 360,000; in the data active = inhibition above about 5%, passing the limit was not always enough
Target sequence (P00519 whole entry, looked up): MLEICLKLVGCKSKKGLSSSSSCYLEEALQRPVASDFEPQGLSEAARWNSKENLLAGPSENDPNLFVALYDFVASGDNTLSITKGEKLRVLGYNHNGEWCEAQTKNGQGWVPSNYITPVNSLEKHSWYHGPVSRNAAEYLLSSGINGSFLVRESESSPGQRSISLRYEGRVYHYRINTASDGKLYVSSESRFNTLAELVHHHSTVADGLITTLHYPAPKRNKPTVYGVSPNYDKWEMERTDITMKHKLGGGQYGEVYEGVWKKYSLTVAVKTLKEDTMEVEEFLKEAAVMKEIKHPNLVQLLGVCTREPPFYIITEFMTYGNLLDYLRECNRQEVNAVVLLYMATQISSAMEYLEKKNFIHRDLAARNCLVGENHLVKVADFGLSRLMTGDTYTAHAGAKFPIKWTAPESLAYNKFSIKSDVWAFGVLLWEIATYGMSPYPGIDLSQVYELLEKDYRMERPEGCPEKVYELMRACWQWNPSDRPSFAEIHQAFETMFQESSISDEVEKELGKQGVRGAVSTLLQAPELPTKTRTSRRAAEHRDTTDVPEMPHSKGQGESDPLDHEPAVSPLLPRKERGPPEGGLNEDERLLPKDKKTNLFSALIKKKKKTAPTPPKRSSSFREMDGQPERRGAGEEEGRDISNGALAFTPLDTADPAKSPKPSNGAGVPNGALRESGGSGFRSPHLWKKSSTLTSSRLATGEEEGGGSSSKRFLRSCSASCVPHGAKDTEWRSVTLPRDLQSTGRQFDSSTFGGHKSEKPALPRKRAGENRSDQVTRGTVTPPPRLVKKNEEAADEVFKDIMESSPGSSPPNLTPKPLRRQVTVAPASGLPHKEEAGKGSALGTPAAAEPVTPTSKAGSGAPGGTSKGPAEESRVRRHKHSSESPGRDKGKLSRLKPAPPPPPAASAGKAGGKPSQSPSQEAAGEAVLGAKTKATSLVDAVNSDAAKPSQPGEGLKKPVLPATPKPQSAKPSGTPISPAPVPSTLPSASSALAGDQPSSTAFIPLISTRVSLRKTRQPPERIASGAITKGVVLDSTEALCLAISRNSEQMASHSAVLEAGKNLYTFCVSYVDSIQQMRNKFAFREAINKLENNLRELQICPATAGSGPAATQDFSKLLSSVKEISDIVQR
Target sequence (Q13671 whole entry, looked up): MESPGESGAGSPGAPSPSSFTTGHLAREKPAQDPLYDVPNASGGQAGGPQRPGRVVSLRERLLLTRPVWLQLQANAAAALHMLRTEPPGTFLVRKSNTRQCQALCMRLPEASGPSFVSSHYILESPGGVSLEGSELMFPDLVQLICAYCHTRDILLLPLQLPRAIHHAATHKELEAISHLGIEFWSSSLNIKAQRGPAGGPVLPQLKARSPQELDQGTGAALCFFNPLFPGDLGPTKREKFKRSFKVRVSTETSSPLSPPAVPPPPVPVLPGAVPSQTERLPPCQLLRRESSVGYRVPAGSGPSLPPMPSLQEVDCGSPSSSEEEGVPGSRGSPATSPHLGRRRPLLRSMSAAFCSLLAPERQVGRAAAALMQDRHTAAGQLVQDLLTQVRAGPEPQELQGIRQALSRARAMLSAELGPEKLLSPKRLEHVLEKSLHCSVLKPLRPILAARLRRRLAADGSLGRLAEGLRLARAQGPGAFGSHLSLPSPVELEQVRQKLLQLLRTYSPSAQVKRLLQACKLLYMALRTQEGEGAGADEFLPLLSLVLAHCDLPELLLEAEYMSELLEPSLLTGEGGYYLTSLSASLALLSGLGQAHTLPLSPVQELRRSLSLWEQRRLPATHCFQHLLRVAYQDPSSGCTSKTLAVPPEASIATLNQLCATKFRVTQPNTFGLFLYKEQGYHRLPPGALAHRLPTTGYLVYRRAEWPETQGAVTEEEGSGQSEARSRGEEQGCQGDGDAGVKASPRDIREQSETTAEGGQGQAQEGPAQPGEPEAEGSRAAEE
Myeloid diff CP1 = inducers of myeloid progenitor differentiation, confirmation, cell-based, GFP/Mac1 flow cytometry, cherry pick 01. shares compounds with Myeloid diff MLP. ER-HoxA9 myeloid progenitors, GFP/Mac1 double-positive flow. calls only. hit rate 2% among 2,300;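 active = share of green or green-and-red cells above 9 and 9% in run 1 or 4 and 3% in run 2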
GFP autofluor = counter-screen for myeloid differentiation promoters: compound fluorescence | shares compounds with Myeloid diff MLP | ER-HoxA9 myeloid progenitors, no estrogen, GFP autofluorescence flow cytometry; vehicle wells 0%, positive control 100% | fluorescence response, % (no concentration beside the values) | hit rate 7.4% among 2,300 | AID 651707;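 active = over 5% cells positive for green fluorescent reporter, or over 2% positive for both it and APC stain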;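 also: range taken on the double positive population between DMSO and positive control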
* = called active by the depositor; i = inactive; ? = inconclusive; . = no result given; + = active, no number. In the library only some 2.6% were active in any assay of this set; here they are far more common.

SMILES | Myeloid diff MLP | GRK2 aptamer HTS | SKN-1 block | Rce1 inhib | T cell HTS | Rin1-Abl PPI inh | Myeloid diff CP1 | GFP autofluor
N#Cc1ccc(-c2csc(-c3ccno3)n2)cc1 | i | 1 | 18 | i | 312 | -1 | . | .
O=C(Nc1ccccc1Cl)N1CCN(C/C=C/c2ccccc2)CC1 | i | 0 | 19 | i | 364 | 0 | . | .
Cc1ccc(S(=O)(=O)N2CCCCC2)cc1NC(=O)Cn1cc(C(F)(F)F)ccc1=O | i | 0 | -5 | . | 277 | -1 | . | .
COc1cc(NCC(=O)Nc2cccc(S(=O)(=O)N3CCCCC3)c2)cc(OC)c1OC | + | 0 | 17 | . | 204 | 3 | i | 1
COc1cc(OC)cc(C(=O)Nc2cccc(-c3ccc(N4CCOCC4)nn3)c2)c1 | i | 5 | -12 | i | 254 | 3 | . | .
COc1ccc(NC(C)(C)c2nnnn2-c2c(C)cccc2C)cc1 | i | 0 | 1 | i | 254 | 2 | i | 0
Cc1noc(C)c1C(=O)OCC(=O)Nc1ccccc1SCC#N | + | 0 | -1 | . | 624 | -2 | i | 57*
O=C1NN(c2ccccc2)C(=O)/C1=C/c1ccc(-c2ccc(Cl)c(C(=O)O)c2)o1 | i | . | 12 | i | . | 2 | . | .
CCCCn1c(N)c(N(CC(C)C)C(=O)Cc2ccc(S(=O)(=O)N3CCOCC3)s2)c(=O)[nH]c1=O | + | . | -21 | . | . | 3 | + | 0
CC1(C)c2[nH]c3ccccc3c2C[C@@H]2C(=O)N(c3cc(F)ccc3F)C(=O)N21 | i | . | 10 | i | . | 0 | . | .
O=C(N1CCc2[nH]c3ccccc3c2C1)C(F)(F)F | i | 0 | -8 | i | 645 | 0 | . | .
N#Cc1ccc(-c2csc(NC(=O)/C=C/c3cccs3)n2)cc1 | + | 4 | 4 | i | 238 | -1 | i | 0
O=C(CN1CCN(S(=O)(=O)N2CCCCC2)CC1)Nc1ccc(Cl)c(Cl)c1 | i | 2 | -10 | i | 106 | 4 | . | .
Cc1ccc(C(=O)/C=C/NNC(=O)c2ccccc2O)cc1 | i | 2 | -2 | . | 659 | -1 | . | .
COc1ccc(C2=Nc3ccccc3N(C(=O)c3ccc(C(F)(F)F)cc3)C2C(=O)Nc2c(C)cccc2C)cc1 (centres undefined) | i | . | -9 | . | . | . | i | 0
O=[N+]([O-])c1ccc(/C=C/c2nc3ccc([N+](=O)[O-])cc3[nH]2)cc1 | + | 0 | -5 | i | 312 | -4 | i | 0
COc1cc(Br)c(Br)c(Br)c1N | i | 1 | -8 | i | 623 | 0 | . | .
CCC(=O)N(CCc1ccccc1)Cc1cc2cccc(C)c2[nH]c1=O | i | 2 | 3 | i | 237 | -1 | . | .
CC(C)(C)C(=O)OCc1nc(-c2ccc(C(F)(F)F)cc2)cs1 | i | 3 | -19 | i | 309 | 1 | . | .
c1ccc(COc2ncnc3c2ncn3CCCN2CCN(c3ccccn3)CC2)cc1 | i | . | -2 | . | . | -3 | . | .
C/C(=N/NC(=O)CN(c1ccccc1)S(=O)(=O)c1ccccc1)c1ccccc1O | i | 0 | -10 | i | 164 | -1 | i | 0
Cc1c(C(=O)N2CCN(c3ccccc3)CC2)sc2ncnc(N3CCN(c4ccccn4)CC3)c12 | + | 0 | -5 | i | i | 2 | i | 0
CC1(C)Cc2c(sc3nc4n(c(=N)c23)CCC4)CO1 | i | 1 | 15 | i | 399 | -5 | i | 0
O=c1c2ccccc2nc2n1CCCN2 | i | 2 | 6 | i | 352 | 3 | . | .
CCN1CCN(c2ccc(S(=O)(=O)N3CCCCC3)cc2NC(=O)c2ccc([N+](=O)[O-])o2)CC1 | i | 0 | -11 | i | 250 | -1 | i | 0
SMILES | Myeloid diff MLP | GRK2 aptamer HTS | SKN-1 block | Rce1 inhib | T cell HTS | Rin1-Abl PPI inh | Myeloid diff CP1 | GFP autofluor
O=C(c1cc(COc2ccc(F)cc2Cl)on1)N(CCO)Cc1cccs1 | i | 0 | 19 | i | 245 | -3 | . | .
O=C(N/N=C\CCc1ccccc1)c1ccco1 | i | 0 | -10 | i | 394 | -1 | i | 0
Cc1ccc(CN2C(=O)N/C(=C\c3cccn3-c3cccc(C(=O)O)c3)C2=O)cc1 | i | 23 | -1 | i | 138 | 2 | . | .
N#Cc1ccccc1 | i | 0 | 11 | . | 487 | 4 | . | .
O=C(ONC(=O)C1C2C=CC(C2)C1C(=O)NOC(=O)c1ccccc1)c1ccccc1 (centres undefined) | i | . | -4 | . | . | 2 | i | 0
Cn1ccnc1SCC(=O)Nc1cc(C(F)(F)F)ccc1N1CCOCC1 | i | 2 | -2 | i | 210 | -1 | i | 0
COc1ccc(OC)c(-n2c(O)cnc2Nc2nc(C)cc(C)n2)c1 | i | 3 | 0 | i | 393 | 1 | i | 0
COc1cccc(-c2cc(CNC(=O)[C@H]3O[C@@H](n4ccc(=O)[nH]c4=O)[C@H](O)[C@@H]3O)no2)c1 | i | . | 2 | . | . | 1 | . | .
Cc1ccc(C(=O)C(C)[n+]2cccc(C(N)=O)c2)cc1 (centres undefined) | i | 0 | 1 | i | 209 | 5 | . | .
CC1CCCC/C1=N\NC(=S)Nc1cccnc1 (centres undefined) | i | 0 | -3 | i | 277 | 0 | . | .
COc1ccc(S(=O)(=O)N(C)CC(=O)Nc2ccc(F)cc2)cc1 | i | 3 | 14 | i | 484 | 3 | i | 0
O=C(CN1C(=O)S/C(=C\c2ccc(O)cc2)C1=O)c1ccccc1 | i | 0 | 9 | i | 470 | 2 | i | 2
CCN1CCN(c2cc(N3CCN(C(=O)c4ccco4)CC3)c3c4c(onc24)-c2ccccc2C3=O)CC1 | ? | 0 | 27 | i | 342 | -11 | . | .
COc1ccc(CNC(=O)C2COc3ccccc3O2)cc1 (centres undefined) | i | 0 | 5 | i | 214 | 3 | . | .
COc1ccccc1NS(=O)(=O)c1cc([N+](=O)[O-])ccc1N/N=C/c1c[nH]c2ccccc12 | + | 0 | 40* | i | 729 | -3 | i | 46*
COc1cc(C2C3=C(CC(C)(C)CC3=O)Nc3ccccc3N2C(C)=O)cc(OC)c1OC (centres undefined) | i | 0 | 0 | i | 258 | -1 | i | 0

Compound activity from PubChem.
